# Published values of several laboratories.
# Each line is one published result; the experiments were not run side by side.
# ADRA2A: Alpha-2A adrenergic receptor (ADRA2A, Homo sapiens, UniProt P08913)
# OPRD1: Delta-type opioid receptor (OPRD1, Homo sapiens, UniProt P41143)
# OGT: UDP-N-acetylglucosamine--peptide N-acetylglucosaminyltransferase 110 kDa subunit (OGT, Homo sapiens, UniProt O15294)
# gag-pol reverse transcriptase: Gag-Pol polyprotein, reverse transcriptase (gag-pol, Human immunodeficiency virus 1, UniProt P03366)
Structure (SMILES),target,assay,test system,setting,IC50 [µM]
CC(C)Cc1ccc([C@H](C)C(=O)O)cc1,"Histone acetyltransferase p300 (EP300, Homo sapiens, UniProt Q09472)","enzyme activity, inhibitor, mobility shift",,,~6000
Cc1cc(C)nc(Nc2ncc(C(=O)NCCc3c(C)[nH]c4ccccc34)cn2)c1,"Cytochrome P450 2C19 (CYP2C19, Homo sapiens, UniProt P33261)","enzyme activity, inhibitor","human, liver microsomes",,11
CC(CCc1ccccc1)NC(C)C(O)c1ccc(O)cc1 (stereo not drawn),ADRA2A,"calcium signal, antagonist",,,18.6
CC(C)CCN1CCN([C@@H](CNCc2ccccc2)C(C)C)C[C@H]1C(C)C,OPRD1,cell-free assay,,,> 10
CC[C@H](C)[C@H](NC(=O)[C@H](CO)NC(=O)[C@H](Cc1ccc(O)cc1)NC(=O)[C@H](CCCCN)NC(=O)[C@@H]1CCCN1C(=O)[C@H](CCSC)NC(=O)[C@@H](N)Cc1ccccc1)C(=O)N[C@H](C(=O)N[C@@H](Cc1ccccc1)C(=O)O)[C@@H](C)CC,OGT,"enzyme activity, inhibitor, fluorescence",,,120
COc1ncccc1-c1cnn2ccc(N3CCN(C(=O)OC(C)C)CC3)nc12,ADRA2A,cell-free assay,,,> 30
CNC[C@H](Cc1ccc(O)cc1)N1CCN(CCc2cccc(C)c2)[C@@H](C(C)C)C1,OPRD1,cell-free assay,,,> 10
C[C@@H](NC(=O)[C@@H](N)Cc1ccc(O)cc1)C(=O)NCC(=O)N[C@H](CC(=O)NNC(=O)C[C@H](Cc1ccccc1)NC(=O)CNC(=O)[C@@H](C)NC(=O)[C@@H](N)Cc1ccc(O)cc1)Cc1ccccc1,OPRD1,"ligand displacement, radioligand",,,0.00145
Cc1cn([C@@H]2CC[C@H](OC(C(=O)O)C(=O)O)C2)c(=O)[nH]c1=O (relative stereo),gag-pol reverse transcriptase,"enzyme activity, inhibitor, radiometric",,,42
Cc1c(O)c(O)cc2c1CC=C1[C@@]2(C)CC[C@@]2(C)[C@@H]3C[C@](C)(C(=O)O)CC[C@]3(C)CC[C@]12C,"Androgen receptor (AR, Homo sapiens, UniProt P10275)","ligand displacement in cells, radioligand",,,0.057
CNC[C@@H](Cc1ccc(O)cc1)N1CCN(CCC2CC3CCC2C3)CC1 (stereo partly drawn),OPRD1,cell-free assay,,,> 10
Cc1cc(/C=C/C#N)cc(C)c1Nc1ccnc(Nc2ccc(C#N)cc2)n1,gag-pol reverse transcriptase,"enzyme activity, inhibitor",,,0.0214
CC[C@H](C)[C@H](NC(=O)[C@H](CO)NC(=O)[C@H](Cc1ccc(O)cc1)NC(=O)[C@H](CCCCN)NC(=O)[C@@H]1CCCN1C(=O)[C@H](CCSC)NC(=O)[C@H](Cc1ccccc1)NC(=O)[C@H](CCSC)NC(=O)[C@@H](NC(=O)[C@@H]1CCCN1C(=O)[C@H](Cc1ccccc1)NC(=O)[C@H](CC(=O)O)NC(=O)CNC(=O)[C@H](CCCCN)NC(=O)[C@@H](N)CCCCN)C(C)C)C(=O)N[C@H](C(=O)N[C@@H](Cc1ccccc1)C(=O)O)[C@@H](C)CC,OGT,"enzyme activity, inhibitor, fluorescence",,,5.3
CCN(CC)C(=O)C1CN2CCc3cc(OC)c(OC)cc3C2CC1OC(C)=O (stereo not drawn),ADRA2A,"calcium signal, antagonist",,,0.45
Cc1cn([C@@H]2C=C[C@H](OC(P(=O)(O)O)P(=O)(O)O)C2)c(=O)[nH]c1=O (relative stereo),gag-pol reverse transcriptase,"enzyme activity, inhibitor, radiometric",,,204
CCC[C@H](CNC)NC[C@@H](CCC)NCC1CCC(C)CC1 (stereo partly drawn),OPRD1,cell-free assay,,,> 10
CN1CCC(=C2c3ccccc3CCc3sccc32)CC1,ADRA2A,"calcium signal, antagonist",,,7.25
CNC[C@H](Cc1ccc(O)cc1)NC[C@H](Cc1ccc(O)cc1)NCC1CCCCCC1,OPRD1,cell-free assay,,,> 10
CCOC(=O)c1cncn1C(C)c1ccc(C2(C(F)(F)F)N=N2)cc1 (stereo not drawn),"5-hydroxytryptamine receptor 3A (HTR3A, Homo sapiens, UniProt P46098)","ion current, two-electrode voltage clamp",,oocytes,9
CCC[C@H](CN[C@H](CNC)Cc1ccc(O)cc1)NCC1CCC(C)CC1 (stereo partly drawn),OPRD1,cell-free assay,,,> 10
O=c1c(O)c(-c2ccc(O[C@@H]3O[C@H](CO)[C@@H](O)[C@H](O)[C@H]3O)c(O)c2)oc2cc(O)cc(O)c12,"Carbonic anhydrase 2 (CA2, Homo sapiens, UniProt P00918)","enzyme activity, inhibitor, absorbance",,,0.0194
